Data reported in ChEMBL document CHEMBL2429791, “Preparation of asymmetric urea derivatives that target prostate-specific membrane antigen for SPECT imaging” (J Med Chem, 2013).

How the values were obtained:
Assay type in all cases: ADME, organism-based; call rule not given here
[1] = test system: Spleen; experiment: Biodistribution in spleen of C.B.-17/Icr scid/scid Jcl mouse xenografted with human LNCAP and PC3 cells at 25.9 MBq, iv after 30 mins; conditions: in vivo, 0.5 h
[2] = test system: Heart; experiment: Biodistribution in heart of C.B.-17/Icr +/+ Jcl mouse xenografted with human LNCAP and PC3 cells at 25.9 MBq, iv after 1 hr; conditions: in vivo
Procedure, shortened: (§1)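 ¹²⁵I-labelled tracer given iv by tail vein to mice (22–24 g) bearing LNCaP (left shoulder) and PC-3 (right shoulder) xenografts of about 5–10 mm, grown from 1–5 × 10⁶ cells in 1:1 Matrigel. n=4 per time point; decapitated at 2 min, 30 min, 1, 3, 6 h. Tissues weighed and counted; uptake as %ID/g, mean ± SD.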

[3] = test system: Nucleic Acid; experiment: Ratio of drug level in human LNCAP cells xenografted in C.B.-17/Icr +/+ Jcl mouse to muscle of C.B.-17/Icr +/+ Jcl mouse xenografted with human LNCAP and PC3 cells at 25.9 MBq, iv after 3 hrs; conditions: in vivo
Procedure, shortened: (§2)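 Tumor-to-blood and tumor-to-muscle ratios were calculated from %ID/g values in ¹²⁵I-tracer biodistribution in LNCaP/PC-3 xenografted mice. Tail-vein dosing, n=4 per time point, sacrifice at 2 min, 30 min, 1, 3 or 6 h.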

[4] = test system: Lung; experiment: Biodistribution in lung of C.B.-17/Icr +/+ Jcl mouse xenografted with human LNCAP and PC3 cells at 25.9 MBq, iv after 30 mins; conditions: in vivo, 0.5 h
Procedure, shortened: (§3)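 Radioiodinated (¹²⁵I) tracer given by tail-vein injection to mice bearing LNCaP (left shoulder) and PC-3 (right shoulder) xenografts, 22–24 g, grown to about 5–10 mm. Groups of n=4 were decapitated at 2 min, 30 min, 1 h, 3 h or 6 h. Tissues were weighed and counted, and uptake was expressed as %ID/g (mean ± SD).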

[5] = test system: Thyroid gland; experiment: Biodistribution in thyroid of C.B.-17/Icr +/+ Jcl mouse xenografted with human LNCAP and PC3 cells at 25.9 MBq, iv after 3 hrs; conditions: in vivo; procedure, shortened: as §3
[6] = test system: Muscle tissue; experiment: Biodistribution in muscle of C.B.-17/Icr +/+ Jcl mouse xenografted with human LNCAP and PC3 cells at 25.9 MBq, iv after 1 hr; conditions: in vivo; procedure, shortened: as §3
[7] = test system: Heart; experiment: Biodistribution in heart of C.B.-17/Icr +/+ Jcl mouse xenografted with human LNCAP and PC3 cells at 25.9 MBq, iv after 6 hrs; conditions: in vivo; procedure, shortened: as §1
[8] = test system: Nucleic Acid; experiment: Ratio of drug level in human LNCAP cells to human PC3 cells xenografted in C.B.-17/Icr […] Jcl mouse at 25.9 MBq, iv after 1 hr; conditions: in vivo
[9] = Ratio of drug level in human LNCAP cells xenografted in C.B.-17/Icr +/+ Jcl mouse to blood of C.B.-17/Icr +/+ Jcl mouse xenografted with human LNCAP and PC3 cells at 25.9 MBq, iv after 6 hrs; conditions: LNCAP tumour xenograft relative to blood; procedure, shortened: as §2
[10] = Ratio of drug level in human LNCAP cells xenografted in C.B.-17/Icr +/+ Jcl mouse to blood of C.B.-17/Icr +/+ Jcl mouse xenografted with human LNCAP and PC3 cells at 25.9 MBq, iv after 1 hr; conditions: LNCAP tumour xenograft relative to blood; procedure, shortened: as §2
[11] = test system: Blood; experiment: Biodistribution in blood of C.B.-17/Icr scid/scid Jcl mouse xenografted with human LNCAP and PC3 cells at 25.9 MBq, iv after 30 mins; conditions: in vivo, 0.5 h
[12] = test system: Kidney; experiment: Biodistribution in kidney of C.B.-17/Icr […] Jcl mouse xenografted with human LNCAP and PC3 cells at 25.9 MBq, iv after 1 hr; conditions: in vivo; procedure, shortened: as §1
[13] = test system: Liver; experiment: Biodistribution in liver of C.B.-17/Icr […] Jcl mouse xenografted with human LNCAP and PC3 cells at 25.9 MBq, iv after 6 hrs; conditions: in vivo; procedure, shortened: as §1
[14] = Ratio of drug level in human PC3 cells xenografted in C.B.-17/Icr +/+ Jcl mouse to blood of C.B.-17/Icr +/+ Jcl mouse xenografted with human LNCAP and PC3 cells at 25.9 MBq, iv after 6 hrs; conditions: PC3 tumour xenograft relative to blood
Procedure, shortened: (§4)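 Mice (22–24 g) carried PC-3 (right shoulder) and LNCaP (left shoulder) tumors, raised by injecting 1–5 × 10⁶ cells in 1:1 PBS/Matrigel and used at about 5–10 mm diameter. [¹²⁵I]-tracer was given via the tail vein, n=4 per time point, and mice were decapitated at 2 min, 30 min, 1, 3 or 6 h. Tissues were weighed and γ-counted as %ID/g. Tumor/blood and tumor/muscle ratios were taken from %ID/g, mean ± SD.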

[15] = test system: Kidney; experiment: Biodistribution in kidney of C.B.-17/Icr +/+ Jcl mouse xenografted with human LNCAP and PC3 cells at 25.9 MBq, iv after 30 mins; conditions: in vivo, 0.5 h; procedure, shortened: as §1
[16] = Ratio of drug level in human LNCAP cells xenografted in C.B.-17/Icr +/+ Jcl mouse to blood of C.B.-17/Icr +/+ Jcl mouse xenografted with human LNCAP and PC3 cells at 25.9 MBq, iv after 2 mins; conditions: LNCAP tumour xenograft relative to blood; procedure, shortened: as §2
[17] = test system: PC-3; experiment: Biodistribution in PC3 cells in C.B.-17/Icr +/+ Jcl mouse xenografted with human LNCAP and PC3 cells at 25.9 MBq, iv after 30 mins; conditions: in vivo, 0.5 h; procedure, shortened: as §1
[18] = test system: Liver; experiment: Drug excretion in C.B.-17/Icr […] Jcl mouse liver xenografted with human LNCAP and PC3 cells at 25.9 MBq, iv; conditions: in vivo
[19] = test system: Blood; experiment: Biodistribution in blood of C.B.-17/Icr +/+ Jcl mouse xenografted with human LNCAP and PC3 cells at 25.9 MBq, iv after 2 mins; conditions: in vivo; procedure, shortened: as §1
[20] = Ratio of drug level in human LNCAP cells xenografted in C.B.-17/Icr +/+ Jcl mouse to blood of C.B.-17/Icr +/+ Jcl mouse xenografted with human LNCAP and PC3 cells at 25.9 MBq, iv after 30 mins; conditions: LNCAP tumour xenograft relative to blood; procedure, shortened: as §2
[21] = test system: PC-3; experiment: Biodistribution in PC3 cells in C.B.-17/Icr +/+ Jcl mouse xenografted with human LNCAP and PC3 cells at 25.9 MBq, iv after 1 hr; conditions: in vivo; procedure, shortened: as §1
[22] = test system: Nucleic Acid; experiment: Ratio of drug level in human PC3 cells xenografted in C.B.-17/Icr +/+ Jcl mouse to muscle of C.B.-17/Icr +/+ Jcl mouse xenografted with human LNCAP and PC3 cells at 25.9 MBq, iv after 2 mins; conditions: in vivo; procedure, shortened: as §4
[23] = test system: Blood; experiment: Biodistribution in blood of C.B.-17/Icr scid/scid Jcl mouse xenografted with human LNCAP and PC3 cells at 25.9 MBq, iv after 2 mins; conditions: in vivo
[24] = test system: Nucleic Acid; experiment: Ratio of drug level in human LNCAP cells to human PC3 cells xenografted in C.B.-17/Icr […] Jcl mouse at 25.9 MBq, iv after 3 hrs; conditions: in vivo
[25] = test system: Intestine; experiment: Biodistribution in intestine of C.B.-17/Icr […] Jcl mouse xenografted with human LNCAP and PC3 cells at 25.9 MBq, iv after 6 hrs; conditions: in vivo; procedure, shortened: as §1
[26] = test system: Lung; experiment: Biodistribution in lung of C.B.-17/Icr +/+ Jcl mouse xenografted with human LNCAP and PC3 cells at 25.9 MBq, iv after 2 mins; conditions: in vivo; procedure, shortened: as §3

Drug uptake [1]: Active
Drug uptake [2]: 1.3 % ID/g
Ratio [3]: 49.4
Drug uptake [4]: 2.9 % ID/g
Drug uptake [5]: 0.01 %ID
Drug uptake [6]: 0.5 % ID/g
Drug uptake [7]: 0.4 % ID/g
Ratio [8]: 9.6
Kp at 6 h [9]: 13.3
Kp at 1 h [10]: 6.9
Drug uptake [11]: 1.5 % ID/g
Drug uptake [12]: 92.8 % ID/g
Drug uptake [13]: 4.5 % ID/g
Kp at 6 h [14]: 0.4
Drug uptake [15]: 88.8 % ID/g
Kp at 2 min [16]: 0.6
Drug uptake [17]: 0.9 % ID/g
Drug excretion [18]: Active
Drug uptake [19]: 7.4 % ID/g
Kp at 0.5 h [20]: 7.2
Drug uptake [21]: 0.7 % ID/g
Ratio [22]: 1.9
Drug uptake [23]: 8.9 % ID/g
Ratio [24]: 33.9
Drug uptake [25]: 5.3 % ID/g
Drug uptake [26]: 6.8 % ID/g
Structure (SMILES): O=C(O)CC[C@H](NC(=O)N[C@@H](CSC1CC(=O)N(CCCC[C@H](NC(=O)CNC(=O)c2cccc([125I])c2)C(=O)O)C1=O)C(=O)O)C(=O)O (stereo partly specified)
